Experimental data: ChEMBL document CHEMBL3352262, “Synthesis and structure-activity relationships of pteridine dione and trione monocarboxylate transporter 1 inhibitors” (J Med Chem, 2014)
Active and inactive are the calls of the source. The rule behind the calls is not given here.

Legend:
Raji = test: Growth inhibition of human Raji cells after 96 hrs by MTT assay; assay type: functional, cell-based
Summary of the method: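 Human Raji Burkitt lymphoma cells were seeded at 20000/well and cultured with compound or vehicle for 4 days (96 h) in 5% CO2. MTT reagent was added for 5 h, then 2-propanol/0.04 N HCl, and absorbance was read at 570 and 630 nm. EC50 came from curve fitting.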

MCF7 [1] = test: Growth inhibition of human MCF7 cells overexpressing MCT4 up to 10 uM after 4 days by MTT assay; assay type: cell-based; conditions: mcf7, 96 h
Summary of the method: (§1)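 MCF7 cells engineered to overexpress mouse MCT1 or human MCT4 were seeded at 2000/well and compound was added the next day. Cells were cultured 4 days in 5% CO2, then given MTT reagent for 5 h and solubilized with 2-propanol/0.04 N HCl. Absorbance was read at 570 and 630 nm, in triplicate. The highest concentration tested on MCF7_MCT4 cells was 10 μM.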

MCF7 [2] = test: Growth inhibition of human MCF7 cells overexpressing MCT4 at 10 uM after 4 days by MTT assay; assay type: cell-based; conditions: mcf7, 96 h; summary of the method: as §1
MCF7 [3] = test: Growth inhibition of human MCF7 cells overexpressing MCT1 after 4 days by MTT assay; assay type: functional, cell-based; conditions: MCF7, 96 h; summary of the method: as §1
MCF7 [4] = test: Growth inhibition of human MCF7 cells overexpressing MCT4 after 4 days by MTT assay; assay type: cell-based; conditions: MCF7, 96 h; summary of the method: as §1
[5] = molecular target: T1, Monocarboxylate transporter 4 (Homo sapiens) (UniProt O15427); test: Inhibition of MCT4 (unknown origin) overexpressed in human MCF7 cells assessed as inhibition of transporter-mediated [14C]lactate transport after 10 mins by scintillation counting; assay type: cell-based
T1 sequence (whole entry): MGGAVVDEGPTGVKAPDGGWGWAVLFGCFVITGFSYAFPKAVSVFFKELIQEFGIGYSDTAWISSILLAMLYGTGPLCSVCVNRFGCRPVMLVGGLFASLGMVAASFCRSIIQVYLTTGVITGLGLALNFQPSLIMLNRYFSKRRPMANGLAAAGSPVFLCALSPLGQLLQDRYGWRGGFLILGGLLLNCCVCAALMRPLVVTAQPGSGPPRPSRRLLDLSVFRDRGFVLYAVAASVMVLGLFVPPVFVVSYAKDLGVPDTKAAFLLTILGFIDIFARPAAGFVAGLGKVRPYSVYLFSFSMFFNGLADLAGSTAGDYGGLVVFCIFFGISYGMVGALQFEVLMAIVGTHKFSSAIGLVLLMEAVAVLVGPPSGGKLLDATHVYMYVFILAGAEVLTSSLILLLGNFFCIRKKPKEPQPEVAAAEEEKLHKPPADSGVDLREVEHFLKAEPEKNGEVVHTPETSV

Row | SMILES | EC50 (Raji) | also measured
1 | COCCCCCc1nc2c(=O)n(C)c(=O)n(CC(C)C)c2nc1Cc1cccc2ccccc12 | 5780 nM | 
2 | CC(C)Cn1c(=O)n(C)c(=O)c2nc(-c3nnn(C)c3CCCO)c(Cc3cccc4ccccc34)nc21 | > 10000 nM | 
3 | Cc1n[nH]c(C)c1Cc1sc2c(c1C(=O)N1C[C@H](O)CO1)c(=O)n(C)c(=O)n2CC(C)C | 18 nM | 
4 | CC(C)Cn1c(=O)n(C)c(=O)c2c1nc(Cc1cccc3ccccc13)c(=O)n2CCCCCO | 1420 nM | 
5 | CC(C)Cn1c(=O)n(C)c(=O)c2nc(-c3c(CCCO)nnn3C)c(Cc3cccc4ccccc34)nc21 | > 10000 nM | 
6 | CC(C)Cn1c(=O)n(C)c(=O)c2c1nc(Cc1cccc3ccccc13)c(=O)n2CCCCO | 150 nM | 
7 | CC(C)Cn1c(=O)n(C)c(=O)c2nc(CCCCCCO)c(Cc3cccc4ccccc34)nc21 | 1690 nM | 
8 | CC(C)Cn1c(=O)n(C)c(=O)c2nc(SCCO)c(Cc3cccc4ccccc34)nc21 | 2850 nM | 
9 | CC(C)Cn1c(=O)n(C)c(=O)c2nc(C(=O)NCCCO)c(Cc3cccc4ccccc34)nc21 | > 10000 nM | 
10 | CC(C)Cn1c(=O)n(C)c(=O)c2nc(CCCCCO)c(Cc3cccc4ccccc34)nc21 | 58 nM | Activity (MCF7 [1]): Non-toxic
11 | CC(C)Cn1c(=O)n(C)c(=O)c2nc(/C=C\CCCO)c(Cc3cccc4ccccc34)nc21 | 70 nM | Activity (MCF7 [2]): Toxic
12 | CC(C)Cn1c(=O)n(C)c(=O)c2nc(SCCCO)c(Cc3cccc4ccccc34)nc21 | 151 nM | 
13 | CC(C)Cn1c(=O)n(C)c(=O)c2nc([S+]([O-])CCCO)c(Cc3cccc4ccccc34)nc21 (stereo not drawn) | 1990 nM | 
14 | CC(C)Cn1c(=O)n(C)c(=O)c2nc(-c3[nH]nnc3CCCO)c(Cc3cccc4ccccc34)nc21 | 6020 nM | 
15 | CC(C)Cn1c(=O)n(C)c(=O)c2nc(C(=O)N(C)CCCO)c(Cc3cccc4ccccc34)nc21 | > 10000 nM | 
16 | CC(C)Cn1c(=O)n(C)c(=O)c2c1nc(Cc1cccc3ccccc13)c(=O)n2CCCCCCO | > 10000 nM | 
17 | CC(C)Cn1c(=O)n(C)c(=O)c2[nH]c(=O)c(Cc3cccc4ccccc34)nc21 | > 10000 nM | 
18 | Cc1n[nH]c(C)c1Cc1nc2c(nc1CCCCCO)c(=O)n(C)c(=O)n2CC(C)C | > 10000 nM | 
19 | CC(C)Cn1c(=O)n(C)c(=O)c2nc(SCCCCO)c(Cc3cccc4ccccc34)nc21 | 37 nM | Activity (MCF7 [1]): Non-toxic
20 | CC(C)Cn1c(=O)n(C)c(=O)c2nc(CCCCO)c(Cc3cccc4ccccc34)nc21 | 285 nM | 
21 | CC(C)Cc1nn(C)c(=O)c2c(SCCCO)n(Cc3cccc4ccccc34)cc12 | 0.5 nM | EC50 (MCF7 [3]): 21 nM; EC50 (MCF7 [4]): > 10000 nM; inhibition [5]: inactive
22 | CC(C)Cn1c(=O)n(C)c(=O)c2nc(S(=O)(=O)CCCO)c(Cc3cccc4ccccc34)nc21 | 3750 nM | 
